Assay results taken from ChEMBL document CHEMBL1147518, “Hydroxytriamides as potent gamma-secretase inhibitors” (Bioorg Med Chem Lett, 2004).

Biological target: Gamma-secretase
Experiment: Inhibition of gamma-secretase activity in H4 human neuroglioma cells by measuring amyloid beta production
Type: cell-based
Procedure, shortened: (§1)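 H4 human neuroglioma cells expressing HPLAP-βAPP164SFAD, grown in high-glucose DMEM with 10% FBS, pen-strep, 2 mM glutamine and geneticin, plated in 96 wells; after attachment, medium swapped for Ultraculture containing compound (1% DMSO final), overnight incubation. Aβ1-40 in conditioned medium measured by sandwich ELISA (C-terminal Aβ40-specific capture, HRP N-terminal detection, TMB/phosphoric acid). Means of two experiments, 16 data points each.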

| SMILES | IC50 |
| --- | --- |
| CCCCN(C)C(=O)[C@H](CC1CCCCC1)NC(=O)[C@H](CC(C)C)NC(=O)[C@@H](OC)c1ccccc1 | 2 µM |
| CCCCN(C)C(=O)[C@H](CC1CCCCC1)NC(=O)[C@H](CC(C)C)NC(=O)Cc1cc(C(F)(F)F)cc(C(F)(F)F)c1 | 0.408 µM |
| CCCCN(C)C(=O)[C@H](CC1CCCCC1)NC(=O)[C@H](CC(C)C)NC(=O)[C@@](C)(OC)c1ccccc1 | > 2.5 µM |
| COC(=O)[C@H](CC1CCCCC1)NC(=O)[C@H](CC(C)C)NC(=O)Cc1ccccc1 | 0.8 µM |
| CCCCN(C)C(=O)[C@H](CC1CCCCC1)NC(=O)[C@H](Cc1ccccc1)NC(=O)Cc1cc(F)cc(F)c1 | 2.4 µM |
| CC(C)C[C@H](NC(=O)Cc1ccc2ccccc2c1)C(=O)N[C@@H](CC1CCCCC1)[C@H](O)Cc1ccccc1C(=O)NC(C)(C)C | 0.0047 µM |
| CCCCN(C)C(=O)[C@H](CC1CCCCC1)NC(=O)CNC(=O)Cc1cc(F)cc(F)c1 | 0.3 µM |
| CCOC(=O)[C@H](CC1CCCCC1)NC(=O)[C@H](CC(C)C)NC(=O)Cc1ccccc1 | 0.9 µM |
| CCCCN(C)C(=O)[C@H](CC1CCCCC1)NC(=O)[C@H](CC(C)C)NC(=O)[C@](C)(O)c1ccccc1 | > 2.5 µM |
| CCCCN(C)C(=O)[C@H](CC1CCCCC1)NC(=O)[C@H](CC(C)C)NC(=O)[C@H](OC)c1ccccc1 | > 2.5 µM |
| CC(C)C[C@H](NC(=O)Cc1ccccc1)C(=O)N[C@@H](CC1CCCCC1)C(=O)N1CCCCC1 | 0.05 µM |
| CC(C)CCC(=O)[C@H](CC1CCCCC1)NC(=O)[C@H](CC(C)C)NC(=O)Cc1ccccc1 | 0.3 µM |
| CCCCN(C)C(=O)[C@H](CC1CCCCC1)NC(=O)[C@H](CC(C)C)NC(=O)[C@](C)(OC)c1ccccc1 | > 2.5 µM |
| CC(C)CNC(=O)[C@H](CC1CCCCC1)NC(=O)[C@H](CC(C)C)NC(=O)Cc1ccccc1 | 0.15 µM |
| CCCCN(C)C(=O)[C@H](CC1CCCCC1)NC(=O)[C@@H]1CCCCN1C(=O)[C@@H](O)c1ccccc1 | > 2.5 µM |
| CCCCN(C)C(=O)[C@H](CC1CCCCC1)NC(=O)[C@H](CC(C)C)NC(=O)C(O)(O)c1ccccc1 | 0.001 µM |
| CCCCN(C)C(=O)[C@H](CC1CCCCC1)NC(=O)[C@H](C)NC(=O)Cc1cc(F)cc(F)c1 | 0.032 µM |
| CC(C)CC[C@@H](O)[C@H](CC1CCCCC1)NC(=O)[C@H](CC(C)C)NC(=O)Cc1ccccc1 | 1.2 µM |
| CC(C)C[C@H](NC(=O)Cc1ccccc1)C(=O)N[C@@H](CC1CCCCC1)C(=O)N(C)Cc1ccccc1 | 0.039 µM |
| CON(C)C(=O)[C@H](CC1CCCCC1)NC(=O)[C@H](CC(C)C)NC(=O)Cc1ccccc1 | 0.13 µM |
| CCCCN(C)C(=O)[C@@H]1Cc2ccccc2CN1C(=O)[C@H](CC(C)C)NC(=O)[C@@H](O)c1ccccc1 | 0.066 µM |
| CCCCN(C)C(=O)[C@H](CC1CCCCC1)NC[C@H](CC(C)C)NC(=O)[C@@H](O)c1ccccc1 | > 2.5 µM |
| CCCCN(C)C[C@H](CC1CCCCC1)NC(=O)[C@H](CC(C)C)NC(=O)Cc1ccccc1 | 1.7 µM |

Other lines, results leading:

| IC50 | SMILES |
| --- | --- |
| 1.1 µM | CCCCN(C)C(=O)[C@H](CC1CCCCC1)NC(=O)[C@H](CC(C)C)NC(=O)Cc1ccc(N)cc1 |
| 0.052 µM | CCCCN(C)C(=O)[C@H](CC1CCCCC1)NC(=O)[C@H](CC(C)C)NC(=O)Cc1cccc(Cl)c1 |
| 0.24 µM | CCCCNC(=O)[C@H](CC1CCCCC1)NC(=O)[C@H](CC(C)C)NC(=O)Cc1ccccc1 |
| 0.16 µM | CCCCN(C)C(=O)[C@H](CC1CCCCC1)NC(=O)[C@H](CC(C)C)NC(=O)CCc1ccccc1 |
| > 2.6 µM | CCCCN(C)C(=O)[C@H](CC1CCCCC1)NC(=O)[C@H](CC(C)C)NC(=O)/C=C/c1ccccc1 |
| 0.102 µM | CC(C)C[C@H](NC(=O)Cc1ccccc1)C(=O)N[C@@H](CC1CCCCC1)C(=O)N(C)C |
| 0.24 µM | CCCCN(C)C(=O)[C@H](CC1CCCCC1)NC(=O)[C@H](CC(C)C)NC(=O)[C@H](O)c1ccccc1 |
| 0.48 µM | CCCCN(C)C(=O)[C@H](CC1CCCCC1)NC(=O)[C@H](CC(C)C)NC(=O)Cc1cccc(OC)c1 |
| 0.02 µM | CCCCN(C)C(=O)[C@H](CC1CCCCC1)NC(=O)[C@H](CC(C)C)NC(=O)Cc1cccc(F)c1 |
| 0.036 µM | CCCCN(C)C(=O)[C@H](CC1CCCCC1)NC(=O)[C@H](CC(C)C)NC(=O)Cc1ccc(F)cc1 |
| 0.28 µM | CCCCN(C)C(=O)[C@H](CC1CCCCC1)NC(=O)[C@H](CC(C)C)NC(=O)Cc1ccccc1F |
| 0.013 µM | CC(C)C[C@H](NC(=O)Cc1ccccc1)C(=O)N[C@@H](CC1CCCCC1)C(=O)N(C)CC(C)C |
| 1 µM | CCCCN(C)C(=O)[C@@H](CC1CCCCC1)NC(=O)[C@H](CC(C)C)NC(=O)Cc1ccccc1 |
| 3.2 µM | CCCCN(C)C(=O)[C@H](CC1CCCCC1)NC(=O)[C@H](CC(C)C)NC(=O)c1ccccc1 |
| 0.454 µM | CCCCN(C)C(=O)[C@H](CC1CCCCC1)NC(=O)[C@H](CC(C)C)NC(=O)Cc1cccc(C)c1 |
| 0.8 µM | CCCCN(C)C(=O)[C@H](CC1CCCCC1)NC(=O)[C@H](CC(C)C)NC(=O)Cc1cc(OC)cc(OC)c1 |
| 0.055 µM | CCCCN(CC)C(=O)[C@H](CC1CCCCC1)NC(=O)[C@H](CC(C)C)NC(=O)Cc1ccccc1 |
| 0.017 µM | CCCCN(C)C(=O)[C@H](CC1CCCCC1)NC(=O)[C@H](CC(C)C)NC(=O)Cc1ccccc1 |
| > 2.5 µM | CCCCN(C)C(=O)[C@H](CC1CCCCC1)NC(=O)[C@H](CC(C)C)NC(=O)Cc1cccc(N)c1 |

Biological target: Gamma-secretase
Experiment: Inhibition of gamma-secretase activity in H4 human neuroglioma cells by measuring amyloid beta production; Inactive
Type: cell-based
Procedure, shortened: as §1

| IC50 | SMILES |
| --- | --- |
| > 2.5 µM | CCCCN(C)C(=O)[C@H](CCCCN)NC(=O)[C@H](CC(C)C)NC(=O)Cc1cc(F)cc(F)c1 |
| > 2.5 µM | CCCCN(C)C(=O)[C@H](CC(=O)O)NC(=O)[C@H](CC(C)C)NC(=O)Cc1cc(F)cc(F)c1 |
| > 2.5 µM | CCCCN(C)C(=O)[C@H](CC1CCCCC1)NC(=O)[C@@H](CC(C)C)NC(=O)Cc1cc(F)cc(F)c1 |
| > 2.5 µM | CCCCN(C)C(=O)[C@H](CC1CCCCC1)NC(=O)[C@@H]1CCCN1C(=O)Cc1cc(F)cc(F)c1 |
